What was measured:
MT4 [1] = experiment: Tested for cytotoxic concentration in MT-4 cell culture; format: functional; settings: Homo sapiens
Summary of the method: (§1)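 Viability of uninfected CEM-SS, MT-4 or CEM/TK− cells measured. CC50 is the concentration that reduces viability by 50%. Values are averages of at least three separate experiments, with variation below ±10%.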

CCRF-CEM [2] = experiment: Tested for anti-HIV -1 Activity in CEM/TK- cell culture; format: functional, cell-based; settings: Homo sapiens
Summary of the method: (§2)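 HIV-1 replication assayed in human T4 lymphoblastoid CEM-SS or MT-4 cells, or thymidine kinase-deficient CEM (CEM/TK−) cells. EC50 is the concentration that inhibits HIV-1 replication by 50%. Values are averages of at least three separate experiments, with variation below ±10%.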

CCRF-CEM [3] = experiment: Tested for cytotoxic concentration in CEM/TK- cell culture; format: functional; settings: Homo sapiens; summary of the method: as §1
CCRF-CEM [4] = experiment: Tested for cytotoxic concentration in CEM-SS cell culture; format: functional; settings: Homo sapiens; summary of the method: as §1
CCRF-CEM [5] = experiment: Tested for anti-HIV -1 Activity in CEM-SS cell culture; format: functional, cell-based; settings: Homo sapiens; summary of the method: as §2
[6] = Partition coefficient (logP); format: physicochemical; settings: octanol/water
Summary of the method: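 Apparent partition coefficient (log Papp) measured as distribution between 1-octanol and potassium phosphate buffer (0.02 M, pH 7.2) by an adapted shake-flask method.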

MT4 [7] = experiment: Tested for anti-HIV -1 Activity in MT-4 cell culture; format: functional, cell-based; settings: Homo sapiens; summary of the method: as §2
CCRF-CEM [8] = experiment: Tested for cytotoxic activity in CEM/TK- cell culture; format: functional; settings: Homo sapiens; summary of the method: as §1
CCRF-CEM [9] = experiment: Tested for anti-HIV -1 activity in CEM-SS cell culture; format: functional, cell-based; settings: Homo sapiens; summary of the method: as §2
CCRF-CEM [10] = experiment: Tested for anti-HIV -1 activity in CEM/TK- cell culture; format: functional, cell-based; settings: Homo sapiens; summary of the method: as §2
MT4 [11] = experiment: Tested for anti-HIV -1 activity in MT-4 cell culture; format: functional, cell-based; settings: Homo sapiens; summary of the method: as §2
CCRF-CEM [12] = experiment: Tested for cytotoxic activity in CEM-SS cell culture; format: functional; settings: Homo sapiens; summary of the method: as §1
MT4 [13] = experiment: Tested for cytotoxic activity in MT-4 cell culture; format: functional; settings: Homo sapiens; summary of the method: as §1
MT4 [14] = experiment: Tested for anti-HIV -1 Activity in MT-4 cell culture,(Human); format: functional, cell-based; summary of the method: as §2
CCRF-CEM [15] = experiment: Tested for cytotoxic concentration in CEM/TK- cell culture,(Human); format: functional; summary of the method: as §1
CCRF-CEM [16] = experiment: Tested for anti-HIV -1 Activity in CEM-SS cell culture,(Human); format: functional, cell-based; summary of the method: as §2
MT4 [17] = experiment: Tested for cytotoxic concentration in MT-4 cell culture,(Human); format: functional; summary of the method: as §1
CCRF-CEM [18] = experiment: Tested for anti-HIV -1 Activity in CEM/TK- cell culture,(Human); format: functional, cell-based; summary of the method: as §2
CCRF-CEM [19] = experiment: Tested for cytotoxic concentration in CEM-SS cell culture,(Human); format: functional; summary of the method: as §1

Which CC50 (MT4 [1]) does the source give for `Cc1cn(C2CC(N=[N+]=[N-])C(COP(=O)(OCCSC(=O)C(C)(C)C)OCCSC(=O)C(C)(C)C)O2)c(=O)[nH]c1=O` (centres undefined) here?
The CC50 was greater than 10000 nM.

What about the EC50 (CCRF-CEM [2]) of the same compound?
The EC50 was 450 nM.

What about the CC50 (CCRF-CEM [3]) of the same compound?
Its CC50 is greater than 10000 nM.

What about the CC50 (CCRF-CEM [4]) of the same compound?
Its CC50 is greater than 10000 nM.

And the EC50 (CCRF-CEM [5])?
Its EC50 is 15 nM.

And the logP ([6]; read-out: logP)?
Its logP is 3.73.

With `Cc1cn([C@H]2C[C@H](N=[N+]=[N-])[C@@H](CO)O2)c(=O)[nH]c1=O` [ZIDOVUDINE] as the compound, how does the CC50 (MT4 [1]) read?
Its CC50 is greater than 1000 nM.

What about the EC50 (CCRF-CEM [2]) of the same compound?
Its EC50 is greater than 100000 nM.

What about the CC50 (CCRF-CEM [3]) of the same compound?
Its CC50 is greater than 100000 nM.

And the CC50 (CCRF-CEM [4])?
Its CC50 is greater than 1000 nM.

And the EC50 (MT4 [7])?
The EC50 was 15 nM.

And the EC50 (CCRF-CEM [5])?
The EC50 was 3 nM.

What about the logP ([6]; read-out: logP) of the same compound?
Its logP is 0.06.

With `COC(=O)[C@H](Cc1ccc(OP(=O)(OCCSC(=O)C(C)(C)C)OCC2OC(n3cc(C)c(=O)[nH]c3=O)CC2N=[N+]=[N-])cc1)NC(=O)OC(C)(C)C` (some centres undefined) as the compound, how does the CC50 (MT4 [1]) read?
The CC50 was greater than 10000 nM.

And the EC50 (CCRF-CEM [2])?
The EC50 was 2300 nM.

And the CC50 (CCRF-CEM [3])?
The CC50 was greater than 10000 nM.

What about the CC50 (CCRF-CEM [4]) of the same compound?
Its CC50 is greater than 10000 nM.

And the EC50 (MT4 [7])?
Its EC50 is 33 nM.

And the EC50 (CCRF-CEM [5])?
The EC50 was 1 nM.

And the logP ([6]; read-out: logP)?
Its logP is 3.48.

With `COC(=O)[C@@H](N)Cc1ccc(OP(=O)(OCCSC(=O)C(C)(C)C)OCC2OC(n3cc(C)c(=O)[nH]c3=O)CC2N=[N+]=[N-])cc1` (some centres undefined) as the compound, how does the CC50 (CCRF-CEM [8]) read?
Its CC50 is greater than 100000 nM.

What about the EC50 (CCRF-CEM [9]) of the same compound?
The EC50 was 2 nM.

What about the EC50 (CCRF-CEM [10]) of the same compound?
The EC50 was 1800 nM.

And the EC50 (MT4 [11])?
Its EC50 is 37 nM.

What about the CC50 (CCRF-CEM [12]) of the same compound?
Its CC50 is greater than 100000 nM.

And the logP [6]?
The logP was 2.25.

What about the CC50 (MT4 [13]) of the same compound?
Its CC50 is greater than 10000 nM.

With `Cc1cn(C2CC(N=[N+]=[N-])C(COP(=O)(OCCSC(=O)C(C)(C)C)Oc3ccc(C[C@H](N)C(=O)O)cc3)O2)c(=O)[nH]c1=O` (some centres undefined) as the compound, how does the EC50 (MT4 [14]) read?
The EC50 was 75 nM.

And the CC50 (CCRF-CEM [15])?
The CC50 was greater than 100000 nM.

What about the EC50 (CCRF-CEM [16]) of the same compound?
Its EC50 is 6 nM.

What about the logP ([6]; read-out: logP) of the same compound?
Its logP is 0.24.

And the CC50 (MT4 [17])?
Its CC50 is greater than 10000 nM.

What about the EC50 (CCRF-CEM [18]) of the same compound?
Its EC50 is 29000 nM.

What about the CC50 (CCRF-CEM [19]) of the same compound?
Its CC50 is greater than 100000 nM.

With `Cc1cn(C2CC(N=[N+]=[N-])C(COP(=O)(OCCSC(=O)C(C)(C)C)Oc3ccc(C[C@H](N)C(=O)OC(C)(C)C)cc3)O2)c(=O)[nH]c1=O` (some centres undefined) as the compound, how does the CC50 (MT4 [1]) read?
The CC50 was greater than 10000 nM.

And the EC50 (CCRF-CEM [2])?
The EC50 was 2700 nM.

And the CC50 (CCRF-CEM [3])?
Its CC50 is greater than 10000 nM.

What about the CC50 (CCRF-CEM [4]) of the same compound?
Its CC50 is greater than 10000 nM.

And the EC50 (MT4 [7])?
The EC50 was 42 nM.

What about the EC50 (CCRF-CEM [5]) of the same compound?
Its EC50 is 4 nM.

What about the logP ([6]; read-out: logP) of the same compound?
The logP was 2.9.

With `Cc1cn([C@H]2C[C@H](N=[N+]=[N-])[C@@H](COP(=O)(OCCSC(=O)C(C)(C)C)Oc3ccccc3)O2)c(=O)[nH]c1=O` (some centres undefined) as the compound, how does the EC50 (MT4 [14]) read?
Its EC50 is 70 nM.

And the CC50 (CCRF-CEM [15])?
Its CC50 is greater than 10000 nM.

And the EC50 (CCRF-CEM [16])?
The EC50 was 2 nM.

And the logP [6]?
The logP was 3.46.

What about the CC50 (MT4 [17]) of the same compound?
The CC50 was greater than 10000 nM.

What about the EC50 (CCRF-CEM [18]) of the same compound?
The EC50 was 3500 nM.

Which CC50 (MT4 [1]) does the source give for `Cc1cn(C2CC(N=[N+]=[N-])C(COP(=O)(OCCSC(=O)C(C)(C)C)Oc3ccc(C[C@H](NC(=O)OC(C)(C)C)C(=O)OC(C)(C)C)cc3)O2)c(=O)[nH]c1=O` (some centres undefined) here?
Its CC50 is greater than 1000 nM.

What about the EC50 (CCRF-CEM [2]) of the same compound?
Its EC50 is 900 nM.

And the CC50 (CCRF-CEM [3])?
The CC50 was greater than 1000 nM.

And the CC50 (CCRF-CEM [4])?
The CC50 was greater than 1000 nM.

What about the EC50 (MT4 [7]) of the same compound?
Its EC50 is 250 nM.

And the EC50 (CCRF-CEM [5])?
Its EC50 is 34 nM.

What about the logP ([6]; read-out: logP) of the same compound?
The logP was 4.29.

Reference: ChEMBL document CHEMBL1133117, “S-Acyl-2-thioethyl aryl phosphotriester derivatives as mononucleotide prodrugs” (J Med Chem, 2000)
